Source: ChEMBL document CHEMBL2177074, “Variation of the net charge, lipophilicity, and side chain flexibility in Dmt(1)-DALDA: Effect on Opioid Activity and Biodistribution” (J Med Chem, 2012)
The source made the active and inactive calls. Non-standard residues stand in square brackets, D forms with d. Residues, ends and D or L forms follow the SMILES beside them. Dmt = Cc1cc(O)cc(C)c1C[C@H](N)C(=O)O; dCit = NC(=O)NCCC[C@@H](N)C(=O)O; NMeNle = CCCC[C@H](NC)C(=O)O; Nle = CCCC[C@H](N)C(=O)O

Legend:
Mus musculus [1] = experiment: Antinociceptive activity in sc dosed CD1 mouse assessed as thermal-stimulus induced tail flick latency after 6 to 7 hrs; type: functional, organism-based
Summary of the method: (§1)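 Male CD-1 mice (25–35 g) dosed s.c. at 10 µl/g. Radiant-heat tail-flick latency measured with a 10 s cut-off and expressed as %MPE. At least three doses, 5–6 mice per dose.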

Mus musculus [2] = experiment: Antinociceptive activity in sc dosed CD1 mouse assessed as thermal-stimulus induced tail flick latency after 2 hrs; type: functional; summary of the method: as §1
Mus musculus [3] = experiment: Antinociceptive activity in CD1 mouse assessed as thermal-stimulus induced tail flick latency at 1 umol/kg, ip after 45 to 60 mins; type: functional, organism-based
Mus musculus [4] = experiment: Antinociceptive activity in CD1 mouse assessed as thermal-stimulus induced tail flick latency at 1 umol/kg, ip up to 120 mins; type: functional, organism-based
[5] = Metabolic stability in mouse plasma assessed as compound recovery after 2 hrs; type: ADME, cell-free; settings: read-out: Stability
Summary of the method: (§2)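 100 µg unlabelled peptide in Krebs-Henseleit buffer pH 7.4 incubated at 37 °C with shaking, in 250 µl mouse plasma or brain homogenate (150 µg protein). Aliquots quenched with TFA, heated 5 min at 95 °C, then centrifuged. Supernatants analysed by UPLC or HPLC (210 nm); recovery measured after 2 h.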

[6] = Metabolic stability in mouse brain assessed as compound recovery after 2 hrs; type: ADME, tissue-based; settings: read-out: Stability; summary of the method: as §2
Serum = experiment: Biodistribution in ICR-CD1 mouse serum at 30000 cpm/uL, iv after 15 mins; type: ADME, organism-based; settings: in vivo, 0.25 h
Summary of the method: (§3)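 After intravenous 125I-peptide, kidneys, liver and other organs collected immediately after brain dissection, weighed and gamma-counted. Serum obtained by centrifugation at 10 000 × g for 15 min. Results expressed as % of injected dose per g tissue, normalized to body weight.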

Brain [7] = experiment: Blood brain barrier transport in ICR-CD1 mouse brain assessed as brain efflux rate coefficient at 30000 cpm/uL, iv; type: ADME, organism-based; settings: in vivo
Brain [8] = experiment: Blood brain barrier transport in ICR-CD1 mouse brain assessed as unidirectional initial influx rate at 30000 cpm/uL, iv; type: ADME, organism-based; settings: in vivo
[9] = biological target: Delta-type opioid receptor (Mus musculus, UniProt P32300); experiment: (§4) Agonist activity at delta opioid receptor in mouse vas deferens; type: functional, tissue-based
Summary of the method: (§5)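 Isolated tissue bioassays: mouse vas deferens and guinea pig ileum preparations. A [Leu5]enkephalin dose-response curve was run as standard on each preparation, and test IC50 values were normalized against it.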

Mu-type opioid receptor [10] = biological target: Mu-type opioid receptor (Cavia porcellus, UniProt P97266); experiment: (§6) Agonist activity at mu opioid receptor in guinea pig ileum; type: functional, tissue-based; summary of the method: as §5
[11] = biological target: Kappa-type opioid receptor (Cavia porcellus, UniProt P41144); experiment: Displacement of [3H]U69,593 from kappa opioid receptor in guinea pig ileum membranes after 2 hrs; type: cell membranes, Membrane
[12] = biological target: Delta-type opioid receptor (Rattus norvegicus, UniProt P33533); experiment: Displacement of [3H]DSLET from delta opioid receptor in rat brain membranes after 2 hrs; type: cell membranes
Mu-type opioid receptor [13] = biological target: Mu-type opioid receptor (Rattus norvegicus, UniProt P33535); experiment: Displacement of [3H]DAMGO from mu opioid receptor in rat brain membranes after 2 hrs; type: cell membranes
[14] = biological target: Mu-type opioid receptor (Cavia porcellus) (UniProt P97266); experiment: as §6; type: functional, tissue-based; summary of the method: as §5
Mus musculus [15] = experiment: Antinociceptive activity in sc dosed CD1 mouse assessed as thermal-stimulus induced tail flick latency after 30 mins; settings: 0.5 h
Mus musculus [16] = experiment: Antinociceptive activity in CD1 mouse assessed as AUC of thermal-stimulus induced tail flick latency assessed per min at 1 umol/kg, ip up to 120 mins; type: functional
Mus musculus [17] = experiment: Antinociceptive activity in sc dosed CD1 mouse assessed as thermal-stimulus induced tail flick latency after 1 hr relative to morphine; type: functional; summary of the method: as §1
Mus musculus [18] = experiment: Antinociceptive activity in sc dosed CD1 mouse assessed as thermal-stimulus induced tail flick latency after 1 hr; type: functional; summary of the method: as §1
Mus musculus [19] = experiment: Antinociceptive activity in sc dosed CD1 mouse assessed as thermal-stimulus induced tail flick latency after 2 to 3 hrs; type: functional, organism-based; summary of the method: as §1
Mus musculus [20] = experiment: Antinociceptive activity in CD1 mouse assessed as thermal-stimulus induced tail flick latency at 1 umol/kg, ip after 45 mins; type: functional, organism-based
Mus musculus [21] = experiment: Antinociceptive activity in CD1 mouse assessed as thermal-stimulus induced tail flick latency at 1 umol/kg, ip after 60 mins; type: functional, organism-based
Kidney = experiment: Biodistribution in ICR-CD1 mouse kidney at 30000 cpm/uL, iv; type: ADME, organism-based; settings: in vivo; summary of the method: as §3
Liver = experiment: Biodistribution in ICR-CD1 mouse liver at 30000 cpm/uL, iv; type: ADME, organism-based; settings: in vivo; summary of the method: as §3
Mus musculus [22] = experiment: Antinociceptive activity in sc dosed CD1 mouse assessed as thermal-stimulus induced tail flick latency; type: functional; summary of the method: as §1
[23] = Half life in sheep blood; type: ADME, cell-free, Ovis aries, Plasma
[24] = biological target: Delta-type opioid receptor (Mus musculus) (UniProt P32300); experiment: as §4; type: functional, tissue-based; summary of the method: as §5
Sequence of Delta-type opioid receptor (Mus musculus) (P32300 whole entry): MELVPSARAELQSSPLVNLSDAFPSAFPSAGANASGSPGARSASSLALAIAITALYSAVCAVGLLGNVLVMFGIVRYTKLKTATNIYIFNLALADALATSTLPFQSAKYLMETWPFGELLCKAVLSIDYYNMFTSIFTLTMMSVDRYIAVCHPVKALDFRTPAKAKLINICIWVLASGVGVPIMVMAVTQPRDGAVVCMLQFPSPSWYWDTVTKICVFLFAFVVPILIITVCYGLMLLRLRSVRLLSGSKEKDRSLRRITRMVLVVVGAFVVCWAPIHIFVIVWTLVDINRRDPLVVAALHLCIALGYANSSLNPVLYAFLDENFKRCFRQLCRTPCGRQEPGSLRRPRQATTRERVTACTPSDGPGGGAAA

Sequence of Delta-type opioid receptor (Mus musculus, UniProt P32300) (P32300 whole entry): as above
Sequence of Mu-type opioid receptor (Rattus norvegicus, UniProt P33535) (P33535 whole entry): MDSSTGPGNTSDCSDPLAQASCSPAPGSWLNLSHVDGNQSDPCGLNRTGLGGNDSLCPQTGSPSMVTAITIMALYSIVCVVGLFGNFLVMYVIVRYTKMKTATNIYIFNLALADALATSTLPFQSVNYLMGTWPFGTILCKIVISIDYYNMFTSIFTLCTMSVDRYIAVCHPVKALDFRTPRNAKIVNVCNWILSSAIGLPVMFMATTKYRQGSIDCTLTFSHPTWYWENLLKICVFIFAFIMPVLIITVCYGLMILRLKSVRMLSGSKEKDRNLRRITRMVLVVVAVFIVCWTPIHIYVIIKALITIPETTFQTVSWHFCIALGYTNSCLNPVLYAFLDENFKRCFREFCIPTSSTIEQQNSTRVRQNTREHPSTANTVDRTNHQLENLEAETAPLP
Sequence of Mu-type opioid receptor (Cavia porcellus, UniProt P97266) (P97266 whole entry): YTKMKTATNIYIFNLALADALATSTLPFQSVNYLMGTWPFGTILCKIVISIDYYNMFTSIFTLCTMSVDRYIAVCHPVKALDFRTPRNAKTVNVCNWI
Sequence of Delta-type opioid receptor (Rattus norvegicus, UniProt P33533) (P33533 whole entry): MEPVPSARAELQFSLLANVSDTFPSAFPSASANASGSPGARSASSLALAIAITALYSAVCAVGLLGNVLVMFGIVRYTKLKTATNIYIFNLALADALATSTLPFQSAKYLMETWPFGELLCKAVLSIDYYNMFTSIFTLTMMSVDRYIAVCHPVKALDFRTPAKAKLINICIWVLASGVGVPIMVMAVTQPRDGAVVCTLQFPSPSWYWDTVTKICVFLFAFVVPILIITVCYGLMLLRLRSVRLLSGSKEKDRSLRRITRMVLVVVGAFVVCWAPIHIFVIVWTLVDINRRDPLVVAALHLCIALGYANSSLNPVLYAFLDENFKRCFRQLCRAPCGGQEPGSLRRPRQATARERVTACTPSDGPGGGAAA
Sequence of Kappa-type opioid receptor (P41144 whole entry): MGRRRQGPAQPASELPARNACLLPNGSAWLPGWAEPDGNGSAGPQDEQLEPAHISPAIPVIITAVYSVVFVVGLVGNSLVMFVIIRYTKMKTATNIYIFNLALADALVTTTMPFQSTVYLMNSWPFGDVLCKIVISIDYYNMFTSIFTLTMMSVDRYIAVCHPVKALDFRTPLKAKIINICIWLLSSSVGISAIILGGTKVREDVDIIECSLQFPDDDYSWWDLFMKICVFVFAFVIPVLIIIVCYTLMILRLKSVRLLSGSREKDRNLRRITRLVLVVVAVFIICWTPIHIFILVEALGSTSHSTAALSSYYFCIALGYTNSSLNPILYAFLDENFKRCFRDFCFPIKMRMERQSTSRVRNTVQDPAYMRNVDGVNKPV
Sequence of Mu-type opioid receptor (Cavia porcellus) (P97266 whole entry): as the sequence (P97266 whole entry) above

Row | Structure (SMILES) | Activity (Mus musculus [4]) | remaining at 2 h [5] [%] | remaining at 2 h [6] [%] | Drug uptake (Serum) | Activity (Brain [7]) [min⁻¹] | Kin (Brain [8]) [µL/g/min] | IC50 [9] [nM] | IC50 (Mu-type opioid receptor [10]) [nM] | Ki [11] [nM] | Ki [12] [nM] | Ki (Mu-type opioid receptor [13]) [nM] | Activity (Mus musculus [16]) [%.min] | other results
1 | Cc1cc(O)cc(C)c1C[C@H](N)C(=O)N[C@H](CCCNC(=N)N)C(=O)N[C@@H](Cc1ccccc1)C(=O)N(C)[C@@H](CCCCN)C(N)=O | Active | 112 | 94 | Active | 0.028 | 18.11 | 7 | 8.3 | 56.1 | 309 | 0.26 | – | Activity (Mus musculus [1]): Dose-dependent effect; ED50 (Mus musculus [2]): 0.13 µmol/kg; Activity (Mus musculus [3]): Active
2 | CCCC[C@@H](C(N)=O)N1Cc2ccccc2C[C@H](NC(=O)[C@@H](CCCNC(N)=O)NC(=O)[C@@H](N)Cc2c(C)cc(O)cc2C)C1=O | – | – | – | – | – | – | 1.16 | – | 11.1 | 3.18 | 0.93 | – | IC35 [14]: 0.78 nM
3 | CCCC[C@@H](C(N)=O)N(C)C(=O)[C@H](Cc1ccccc1)NC(=O)[C@@H](CCCNC(N)=O)NC(=O)[C@@H](N)Cc1c(C)cc(O)cc1C (H-[Dmt][dCit]F[NMeNle]-NH2) | – | – | – | – | – | – | 1.5 | 0.65 | > 10 | 5.03 | 2.92 | – | –
4 | CCCC[C@@H](C(N)=O)N1Cc2ccccc2C[C@H](NC(=O)[C@@H](CCCN=C(N)N)NC(=O)[C@@H](N)Cc2c(C)cc(O)cc2C)C1=O | – | – | – | – | – | – | 3.1 | 1.45 | 1.12 | 7.46 | 0.43 | – | –
5 | CN1CC[C@]23c4c5ccc(O)c4O[C@H]2[C@@H](O)C=C[C@H]3[C@H]1C5 [MORPHINE] | – | – | – | – | – | – | – | – | – | – | – | 66 | ED50 (Mus musculus [15]): 6.6 µmol/kg
6 | C[C@@H](NC(=O)[C@@H](N)Cc1ccc(O)cc1)C(=O)N[C@@H](Cc1ccccc1)C(=O)NCC(=O)N[C@@H](Cc1ccc(O)cc1)C(=O)N1CCC[C@H]1C(=O)N[C@@H](CO)C(N)=O [DERMORPHIN] | – | – | – | – | – | – | – | – | – | – | – | 46 | –
7 | Cc1cc(O)cc(C)c1C[C@H](N)C(=O)N[C@H](CCCNC(=N)N)C(=O)N[C@H]1Cc2ccccc2CN(CC(N)=O)C1=O | Active | – | – | – | – | – | – | – | – | – | – | 253 | Activity (Mus musculus [1]): Dose-dependent effect; Ratio (Mus musculus [17]): 14; ED50 (Mus musculus [18]): 0.47 µmol/kg
8 | Cc1cc(O)cc(C)c1C[C@H](N)C(=O)N[C@H](CCCNC(N)=O)C(=O)N[C@H]1Cc2ccccc2CN([C@@H](CCCCN)C(N)=O)C1=O | – | – | – | – | – | – | 1000 | 49 | – | 56.9 | 2.62 | – | –
9 | Cc1cc(O)cc(C)c1C[C@H](N)C(=O)N[C@H](CCCNC(N)=O)C(=O)N[C@@H](Cc1ccccc1)C(=O)N[C@@H](CCCCN)C(N)=O | Active | 98.3 | 96.2 | Active | 0.027 | 14.91 | 1.4 | 0.31 | 20.9 | 50 | 0.57 | 521 | Activity (Mus musculus [19]): Active; Ratio (Mus musculus [17]): 29; ED50 (Mus musculus [18]): 0.23 µmol/kg; Activity (Mus musculus [20]): Active; Activity (Mus musculus [21]): Active; Drug uptake (Kidney): Active; Drug uptake (Liver): Active
10 | CCCC[C@@H](C(N)=O)N(C)C(=O)[C@H](Cc1ccccc1)NC(=O)[C@@H](CCCN=C(N)N)NC(=O)[C@@H](N)Cc1c(C)cc(O)cc1C | – | – | – | – | – | – | 1.5 | 4.35 | 14.4 | 16 | 0.26 | – | –
11 | CCCC[C@H](NC(=O)[C@H](Cc1ccccc1)NC(=O)[C@@H](CCCN=C(N)N)NC(=O)[C@@H](N)Cc1c(C)cc(O)cc1C)C(N)=O (H-[Dmt][dR]F[Nle]-NH2) | – | 90.2 | 104 | Active | -0.039 | 8.48 | 6.2 | 2.2 | 16.2 | 15.2 | 0.23 | – | Drug uptake (Liver): Active
12 | CCCC[C@H](NC(=O)[C@H](Cc1ccccc1)NC(=O)[C@@H](CCCNC(=N)N)NC(=O)[C@@H](N)Cc1c(C)cc(O)cc1C)C(N)=O (H-[Dmt][dR]F[Nle]-NH2) | Active | – | – | – | – | – | – | – | – | – | – | 65 | ED50 (Mus musculus [22]): > 6 µmol/kg; Activity (Mus musculus [21]): Active
13 | Cc1cc(O)cc(C)c1C[C@H](N)C(=O)N[C@H](CCCNC(=N)N)C(=O)N[C@@H](Cc1ccccc1)C(=O)N[C@@H](CCCCN)C(N)=O | Active | 94.7 | 103 | Active | 0.058 | 9.44 | – | – | – | – | – | 750 | half-life [23]: 1.8 h; Activity (Mus musculus [1]): Dose-dependent effect; ED50 (Mus musculus [2]): 0.15 µmol/kg; Activity (Mus musculus [21]): Active; Drug uptake (Kidney): Active
14 | Cc1cc(O)cc(C)c1C[C@H](N)C(=O)N[C@H](CCCNC(=N)N)C(=O)N[C@H]1Cc2ccccc2CN([C@@H](CCCCN)C(N)=O)C1=O | – | – | – | – | – | – | – | 76 | – | 38.6 | 0.61 | – | IC25 [24]: 64 nM
15 | CCCC[C@H](NC(=O)[C@H](Cc1ccccc1)NC(=O)[C@@H](CCCNC(N)=O)NC(=O)[C@@H](N)Cc1c(C)cc(O)cc1C)C(N)=O (H-[Dmt][dCit]F[Nle]-NH2) | – | – | – | – | – | – | 4.7 | 0.89 | 98.5 | 3.98 | 0.79 | – | –
16 | Cc1cc(O)cc(C)c1C[C@H](N)C(=O)N[C@H](CCCN=C(N)N)C(=O)N[C@H]1Cc2ccccc2CN(CC(N)=O)C1=O | – | 107 | 99.6 | Active | 0.096 | 14.89 | – | – | – | – | – | – | Drug uptake (Kidney): Active
17 | Cc1cc(O)cc(C)c1C[C@H](N)C(=O)N[C@H](CCCNC(N)=O)C(=O)N[C@@H](Cc1ccccc1)C(=O)N(C)[C@@H](CCCCN)C(N)=O | Active | 104 | 95 | Active | 0.01 | 11.35 | 4.4 | 1.01 | 11.5 | 39.2 | 0.94 | 1412 | Activity (Mus musculus [19]): Active; Ratio (Mus musculus [17]): 41; ED50 (Mus musculus [18]): 0.16 µmol/kg; Activity (Mus musculus [3]): Active
